Data: ChEMBL document CHEMBL1649110, “Pharmacodynamics of minocycline against Staphylococcus aureus in an in vitro pharmacokinetic model” (Antimicrob Agents Chemother, 2008)
≈ marks a conversion by molar mass, not a printed value. Calls of active or inactive are those of the source. The rule behind the calls is not given here.

Tests used:
[1] = tested on: Staphylococcus aureus; assay: Bactericidal activity against Staphylococcus aureus assessed as log reduction in bacterial count; assay type: functional
[2] = tested on: Staphylococcus aureus; assay: Antibacterial activity against Staphylococcus aureus in murine thigh infection model; assay type: functional; conditions: Thigh muscle
[3] = T>MIC in Staphylococcus aureus infected neutropenic mouse thigh infection model; assay type: functional, Thigh muscle
[4] = tested on: Staphylococcus aureus; assay: Bactericidal activity against methicillin-resistant Staphylococcus aureus infected in rabbit at 6 mg/kg of body weight administered every 8 hrs measured after 72 hrs; assay type: functional
[5] = T>MIC in Staphylococcus aureus infected rabbit; assay type: functional
[6] = Half life in human serum; assay type: ADME, cell-free
[7] = tested on: Staphylococcus aureus; assay: Bactericidal activity against Staphylococcus aureus assessed as reduction log reduction in viable bacterial count at 0.5 to 1 times MIC; assay type: functional
[8] = Cmax in simulated human serum in in vitro hollow-fiber PK model at 100 mg administered every 12 hrs; assay type: ADME, organism-based; set-up: dose 100 mg; conditions: in vitro hollow-fiber PK model simulating human serum
In short: (§1)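 Samples were taken at 0, 1, 2, 3, 4, 5, 6, 12 and 24 h. Concentrations were measured by bioassay on Penassay seed agar with Bacillus subtilis as indicator. Triplicate runs.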

[9] = Tmax in simulated human serum in in vitro hollow-fiber PK model at 100 mg administered every 12 hrs; assay type: ADME, cell-free; conditions: in vitro hollow-fiber PK model simulating human serum; in short: as §1
[10] = Half life in simulated human serum in in vitro hollow-fiber PK model at 100 mg administered every 12 hrs; assay type: ADME, cell-free; conditions: in vitro hollow-fiber PK model simulating human serum; in short: as §1
[11] = tested on: Staphylococcus aureus; assay: Antibacterial activity against methicillin-resistant Staphylococcus aureus SMH 32985 after 24 hrs by Etest; assay type: functional; conditions: SMH 32985, 24 h
[12] = tested on: Staphylococcus aureus; assay: Antibacterial activity against methicillin-resistant Staphylococcus aureus SMH 32024 after 24 hrs by Etest; assay type: functional; conditions: SMH 32024, 24 h
[13] = tested on: Staphylococcus aureus; assay: Antibacterial activity against Staphylococcus aureus SMH 26910 after 24 hrs by Etest; assay type: functional; conditions: SMH 26910, 24 h
[14] = tested on: Staphylococcus aureus; assay: Antibacterial activity against Staphylococcus aureus SMH 31236 after 24 hrs by Etest; assay type: functional; conditions: SMH 31236, 24 h
[15] = tested on: Staphylococcus aureus; assay: Antibacterial activity against methicillin-resistant Staphylococcus aureus SMH 32985 infected in in vitro hollow-fiber model assessed as log reduction in viable bacterial count at 100 mg after 12 hrs; assay type: functional
[16] = tested on: Staphylococcus aureus; assay: Antibacterial activity against methicillin-resistant Staphylococcus aureus SMH 32985 infected in in vitro hollow-fiber model assessed as log reduction in viable bacterial count at 100 mg administered every 12 hrs measured after 24 hrs; assay type: functional
In short: (§2)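 Hollow-fiber model at 37°C, 25% Mueller-Hinton broth, 10^6 CFU/ml inoculum in the peripheral compartment. […] Viable counts on nutrient agar (detection limit 2.0 x 10^2 CFU/ml). Read-out is log change in count at 24 h versus start. Triplicate.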

[17] = tested on: Staphylococcus aureus; assay: Antibacterial activity against methicillin-resistant Staphylococcus aureus SMH 32024 infected in in vitro hollow-fiber model assessed as log reduction in viable bacterial count at 100 mg after 12 hrs; assay type: functional
[18] = tested on: Staphylococcus aureus; assay: Antibacterial activity against methicillin-resistant Staphylococcus aureus SMH 32024 infected in in vitro hollow-fiber model assessed as log reduction in viable bacterial count at 100 mg administered every 12 hrs measured after 24 hrs; assay type: functional; in short: as §2
[19] = tested on: Staphylococcus aureus; assay: Antibacterial activity against Staphylococcus aureus SMH 26910 infected in in vitro hollow-fiber model assessed as log reduction in viable bacterial count at 100 mg after 12 hrs; assay type: functional
In short: (§3)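 Hollow-fiber model at 37°C in 25% Mueller-Hinton broth with a peripheral-compartment inoculum of 10^6 CFU/ml. […] Samples were taken at 0–24 h and counted on nutrient agar (detection limit 2.0 x 10^2 CFU/ml). Run in triplicate.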

[20] = tested on: Staphylococcus aureus; assay: Antibacterial activity against Staphylococcus aureus SMH 26910 infected in in vitro hollow-fiber model assessed as log reduction in viable bacterial count at 100 mg administered every 12 hrs measured after 24 hrs; assay type: functional; in short: as §3
[21] = tested on: Staphylococcus aureus; assay: Antibacterial activity against Staphylococcus aureus SMH 31236 infected in in vitro hollow-fiber model assessed as log reduction in viable bacterial count at 100 mg after 12 hrs; assay type: functional; in short: as §3
[22] = tested on: Staphylococcus aureus; assay: Antibacterial activity against Staphylococcus aureus SMH 31236 infected in in vitro hollow-fiber model assessed as log reduction in viable bacterial count at 100 mg administered every 12 hrs measured after 24 hrs; assay type: functional; in short: as §3
[23] = tested on: Staphylococcus aureus; assay: AUBKC (24 hrs) in methicillin-resistant Staphylococcus aureus SMH 32985 infected in in vitro hollow-fiber PK model at 100 mg administered every 12 hrs; assay type: functional
In short: (§4)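 Peripheral compartment inoculated to 10^6 CFU/ml. Samples at 0–24 h were spiral-plated on nutrient agar (detection limit 2.0 x 10^2 CFU/ml). Area under the bacterial kill curve was taken over 0–24 h. Triplicate runs.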

[24] = tested on: Staphylococcus aureus; assay: AUBKC (24 hrs) in methicillin-resistant Staphylococcus aureus SMH 32024 infected in in vitro hollow-fiber PK model at 100 mg administered every 12 hrs; assay type: functional; in short: as §4
[25] = tested on: Staphylococcus aureus; assay: AUBKC (24 hrs) in […] Staphylococcus aureus SMH 26910 infected in in vitro hollow-fiber PK model at 100 mg administered every 12 hrs; assay type: functional; in short: as §4
[26] = tested on: Staphylococcus aureus; assay: AUBKC (24 hrs) in methicillin-resistant Staphylococcus aureus SMH 31236 infected in in vitro hollow-fiber PK model at 100 mg administered every 12 hrs; assay type: functional; in short: as §4
[27] = tested on: Staphylococcus aureus; assay: Ratio of AUC to MIC in methicillin-resistant Staphylococcus aureus infected in in vitro hollow-fiber PK model at 100 mg administered every 12 hrs; assay type: functional
[28] = tested on: Staphylococcus aureus; assay: Ratio of AUC to MIC in methicillin-resistant Staphylococcus aureus infected in in vitro hollow-fiber PK model at 100 mg after 24 hrs; assay type: functional
[29] = tested on: Staphylococcus aureus; assay: Ratio of AUC to MIC in methicillin-resistant Staphylococcus aureus infected in in vitro hollow-fiber PK model at 100 mg after 12 hrs; assay type: functional
[30] = tested on: Staphylococcus aureus; assay: Ratio of AUC to MIC in methicillin-resistant Staphylococcus aureus infected in in vitro hollow-fiber PK model at 100 mg after 8 hrs; assay type: functional
[31] = tested on: Staphylococcus aureus; assay: Bactericidal activity against methicillin-resistant Staphylococcus aureus infected in rabbit at 50 mg/kg of body weight administered every 8 hrs measured after 72 hrs; assay type: functional
[32] = Cmax in simulated human serum in in vitro hollow-fiber PK model at 1 g administered every 12 hrs by fluorescence polarization immunoassay method; assay type: ADME, organism-based; set-up: dose 1 g; conditions: in vitro hollow-fiber PK model simulating human serum
In short: (§5)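 Free vancomycin 1 g q12h simulated in a hollow-fiber model at 37°C with 25% Mueller-Hinton broth. […] Dosed into the dosing chamber at 0 and 12 h. Samples were taken at 0, 1, 2, 3, 4, 5, 6, 12 and 24 h, and concentrations measured by fluorescence polarization immunoassay. Triplicate experiments.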

[33] = Tmax in simulated human serum in in vitro hollow-fiber PK model at 1 g administered every 12 hrs; assay type: ADME, cell-free; conditions: in vitro hollow-fiber PK model simulating human serum; in short: as §5
[34] = Half life in simulated human serum in in vitro hollow-fiber PK model at 1 g administered every 12 hrs; assay type: ADME, cell-free; conditions: in vitro hollow-fiber PK model simulating human serum; in short: as §5
[35] = Cmax in simulated human serum in in vitro hollow-fiber PK model at 600 mg administered every 24 hrs by HPLC; assay type: ADME, organism-based; set-up: dose 600 mg; conditions: in vitro hollow-fiber PK model simulating human serum
[36] = Tmax in simulated human serum in in vitro hollow-fiber PK model at 600 mg administered every 24 hrs; assay type: ADME, cell-free; conditions: in vitro hollow-fiber PK model simulating human serum
[37] = tested on: Staphylococcus aureus; assay: Bactericidal activity against Staphylococcus aureus assessed as viable bacterial count at 2 times MIC; assay type: functional
[38] = tested on: Staphylococcus aureus; assay: Bactericidal activity against Staphylococcus aureus assessed as viable bacterial count at 4 times MIC; assay type: functional
[39] = tested on: Staphylococcus aureus; assay: Bactericidal activity against Staphylococcus aureus infected in in vitro hollow-fiber PK model at 200 mg administered every 12 hrs; assay type: functional, organism-based
[40] = tested on: Staphylococcus aureus; assay: Bactericidal activity against Staphylococcus aureus infected in in vitro hollow-fiber PK model at 400 mg administered every 24 hrs; assay type: functional, organism-based
[41] = tested on: Staphylococcus aureus; assay: Bactericidal activity against Staphylococcus aureus infected in in vitro hollow-fiber PK model at 100 mg administered every 12 hrs; assay type: functional, organism-based
[42] = tested on: Staphylococcus aureus; assay: Bactericidal activity against Staphylococcus aureus infected in in vitro hollow-fiber PK model at 200 mg administered every 24 hrs; assay type: functional, organism-based

With CN(C)c1cc(NC(=O)CNC(C)(C)C)c(O)c2c1C[C@H]1C[C@H]3[C@H](N(C)C)C(O)=C(C(N)=O)C(=O)[C@@]3(O)C(O)=C1C2=O [TIGECYCLINE] the Activity [1] was “Active”, the “Log reduction in bacterial count” value [1] was 2 and the MIC [2] was 0.125 µg/mL (≈ 0.213 µM). The “fT>MIC” value [3] was greater than 50%.

For CN(C)c1ccc(O)c2c1C[C@H]1C[C@H]3[C@H](N(C)C)C(O)=C(C(N)=O)C(=O)[C@@]3(O)C(O)=C1C2=O [MINOCYCLINE], the “Log reduction in bacterial count” value [1] was 1.5, the log10 CFU/g [4] was 5.3 log10 CFU/g and the “fT>MIC” value [5] was 100%. The half-life [6] was 12 h, the FC [7] was 1.5 and the Cmax [8] was 600 ng/mL. The Tmax [9] was 2.3 h, the half-life [10] was 12 h and the MIC [11] was 0.04 µg/mL (≈ 0.0874 µM). For the same compound, the MIC [12] was 0.19 µg/mL (≈ 0.415 µM), the MIC [13] was 0.06 µg/mL (≈ 0.131 µM) and the MIC [14] was 0.75 µg/mL (≈ 1.64 µM). It also gave an FC [15] of 0.5, an FC [16] of 0.8 and an FC [17] of 0.8. It also gave an FC [18] of 0.2, an FC [19] of 1.9 and an FC [20] of 1.4. For the same compound, the FC [21] was 1.6, the FC [22] was 0.1 and the “fold change (FC)” value [23] was 79.7. For the same compound, the “fold change (FC)” value [24] was 77.2, the “fold change (FC)” value [25] was 77.6 and the “fold change (FC)” value [26] was 98.4. It also gave a RatioAUC/MIC [27] of 200, a RatioAUC/MIC [28] of 1.6 and a RatioAUC/MIC [29] of 2.1. It also gave a RatioAUC/MIC [30] of 1.7.

In the case of CN[C@H](CC(C)C)C(=O)N[C@H]1C(=O)N[C@@H](CC(N)=O)C(=O)N[C@H]2C(=O)N[C@H]3C(=O)N[C@H](C(=O)N[C@H](C(=O)O)c4cc(O)cc(O)c4-c4cc3ccc4O)[C@H](O)c3ccc(c(Cl)c3)Oc3cc2cc(c3O[C@@H]2O[C@H](CO)[C@@H](O)[C@H](O)[C@H]2O[C@H]2C[C@](C)(N)[C@H](O)[C@H](C)O2)Oc2ccc(cc2Cl)[C@H]1O [VANCOMYCIN], the log10 CFU/g [31] is reported as 4.8 log10 CFU/g, the Cmax [32] is reported as 15000 ng/mL and the Tmax [33] is reported as 1 h. The half-life [34] was 6 h, the MIC [11] was 1.5 µg/mL (≈ 1.04 µM) and the MIC [12] was 1.5 µg/mL (≈ 1.04 µM). For the same compound, the MIC [13] was 1.5 µg/mL (≈ 1.04 µM).

CO[C@H]1/C=C/O[C@@]2(C)Oc3c(C)c(O)c4c(O)c(c(/C=N/N5CCN(C)CC5)c(O)c4c3C2=O)NC(=O)/C(C)=C\C=C\[C@H](C)[C@H](O)[C@@H](C)[C@@H](O)[C@@H](C)[C@H](OC(C)=O)[C@@H]1C [RIFAMPIN] gave a Cmax [35] of 2000 ng/mL and a Tmax [36] of 1.2 h.

For C[C@H]1c2cccc(O)c2C(=O)C2=C(O)[C@]3(O)C(=O)C(C(N)=O)=C(O)[C@@H](N(C)C)[C@@H]3[C@@H](O)[C@@H]21.O [DOXYCYCLINE], the Activity [1] was “Active”, the “fold change (FC)” value [37] was 0.5 and the fold change (FC) [38] was 0.5. The Activity [39] was “Active”, the Activity [40] was “Active” and the Activity [41] was “Active”. For the same compound, the Activity [42] was “Active”.
